According to ChEMBL document CHEMBL1833943, “Synthesis and structure-activity relationships of varied ether linker analogues of the antitubercular drug (6S)-2-nitro-6-{[4-(trifluoromethoxy)benzyl]oxy}-6,7-dihydro-5h-imidazo[2,1-b][1,3]oxazine (PA-824)” (J Med Chem, 2011):
Converted amounts (≈) assume the structure as drawn.

What was measured:
[1] = tested on: Mycobacterium tuberculosis; test: Antituberculosis activity against Mycobacterium tuberculosis H37Rv under aerobic conditions by microplate alamar blue assay; assay type: functional
[2] = tested on: Mycobacterium tuberculosis; test: Antituberculosis activity against Mycobacterium tuberculosis H37Rv under anaerobic conditions by fluorescence based low-oxygen-recovery assay; assay type: functional
[3] = Aqueous solubility of the compound in water at pH 7 by HPLC analysis; assay type: physicochemical
Outline: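 Solubility measured in water at pH 7 and 20 °C, quantified by HPLC.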

[4] = Metabolic stability in CD1 mouse liver microsomes at 1 uM measured as compound remaining after 1 hr by LC/MS/MS analysis; assay type: ADME, Microsome; conditions: read-out: Stability
[5] = Metabolic stability in human liver microsomes at 1 uM measured as compound remaining after 1 hr by LC/MS/MS analysis; assay type: ADME, Microsome; conditions: read-out: Stability
[6] = tested on: Mycobacterium tuberculosis; test: Antituberculosis activity against Mycobacterium tuberculosis H37Rv infected in BALB/c mouse acute infection model assessed as fold reduction in bacterial CFU in lungs at 100 mg/kg, po administered for 5 days a week for 3 weeks beginning on day 11 postinfection relative to PA-824; assay type: functional
Outline: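 Mice with acute M. tb infection dosed orally at 100 mg/kg daily, 5 days each week, standard 3 week assay. Lung CFUs counted. Value is the fold CFU decrease for the compound divided by the fold CFU decrease for the internal reference standard run in the same experiment.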

| Compound | MIC [1] [µM] | MIC [2] [µM] | solubility [3] [µg/mL] | remaining at 1 h, 1 µM [4] [%] | remaining at 1 h, 1 µM [5] [%] | fold change (FC) [6] |
| --- | --- | --- | --- | --- | --- | --- |
| O=[N+]([O-])c1cn2c(n1)OC[C@@H](Oc1ccc(C(F)(F)F)cn1)C2 | 2.9 (≈ 0.958 µg/mL) | 16 (≈ 5.28 µg/mL) | – | – | – | – |
| O=[N+]([O-])c1cn2c(n1)OC[C@@H](OCc1ccc(OCc3ccccc3)cc1)C2 | 0.025 (≈ 0.00953 µg/mL) | 1.3 (≈ 0.496 µg/mL) | 0.76 (≈ 1.99 µM) | 44 | 59 | – |
| O=[N+]([O-])c1cn2c(n1)OC[C@@H](OCc1ccc(C(F)(F)F)cn1)C2 | 1.5 (≈ 0.516 µg/mL) | 22 (≈ 7.57 µg/mL) | 188 (≈ 546 µM) | – | – | – |
| O=[N+]([O-])c1cn2c(n1)OC[C@@H](OCc1ccc(C(F)(F)F)nc1)C2 | 3 (≈ 1.03 µg/mL) | 50 (≈ 17.2 µg/mL) | 68 (≈ 198 µM) | – | – | – |
| O=[N+]([O-])c1cn2c(n1)OC[C@@H](OCCCc1ccc(OC(F)(F)F)cc1)C2 | 0.22 (≈ 0.0852 µg/mL) | 3.2 (≈ 1.24 µg/mL) | 11 (≈ 28.4 µM) | – | – | – |
| O=[N+]([O-])c1cn2c(n1)OC[C@@H](OCCCc1ccc(OCc3ccccc3)cc1)C2 | 0.5 (≈ 0.205 µg/mL) | 3.7 (≈ 1.51 µg/mL) | 3.8 (≈ 9.28 µM) | – | – | – |
| O=[N+]([O-])c1cn2c(n1)OC[C@@H](OCCCc1ccc(C(F)(F)F)nc1)C2 | 0.51 (≈ 0.19 µg/mL) | 12 (≈ 4.47 µg/mL) | 168 (≈ 451 µM) | – | – | – |
| O=[N+]([O-])c1cn2c(n1)OC[C@@H](OCCOc1ccc(OCc3ccccc3)cc1)C2 | 0.085 (≈ 0.035 µg/mL) | 5.5 (≈ 2.26 µg/mL) | 1.7 (≈ 4.13 µM) | – | – | – |
| O=[N+]([O-])c1cn2c(n1)OC[C@@H](OCCOc1ccc(C(F)(F)F)cn1)C2 | 0.38 (≈ 0.142 µg/mL) | 26 (≈ 9.73 µg/mL) | 42 (≈ 112 µM) | – | – | – |
| O=[N+]([O-])c1cn2c(n1)OC[C@@H](OCCOc1ccc(C(F)(F)F)nc1)C2 | 0.79 (≈ 0.296 µg/mL) | 59 (≈ 22.1 µg/mL) | 58 (≈ 155 µM) | – | – | – |
| O=[N+]([O-])c1cn2c(n1)OC[C@@H](OC/C=C/c1ccc(OC(F)(F)F)cc1)C2 | 0.05 (≈ 0.0193 µg/mL) | 4.3 (≈ 1.66 µg/mL) | 1.5 (≈ 3.89 µM) | 71 | 99 | – |
| O=[N+]([O-])c1cn2c(n1)OC[C@@H](OC/C=C/c1ccc(C(F)(F)F)cn1)C2 | 0.043 (≈ 0.0159 µg/mL) | 3.8 (≈ 1.41 µg/mL) | 29 (≈ 78.3 µM) | – | – | – |
| O=[N+]([O-])c1cn2c(n1)OC[C@@H](OC/C=C/c1ccc(C(F)(F)F)nc1)C2 | 0.15 (≈ 0.0555 µg/mL) | 21 (≈ 7.78 µg/mL) | 45 (≈ 122 µM) | – | – | – |
| O=[N+]([O-])c1cn2c(n1)OC[C@@H](OCC#Cc1ccc(C(F)(F)F)cn1)C2 | 0.12 (≈ 0.0442 µg/mL) | 3.3 (≈ 1.22 µg/mL) | 8.4 (≈ 22.8 µM) | – | – | – |
| O=[N+]([O-])c1cn2c(n1)OC[C@@H](OCC#Cc1ccc(C(F)(F)F)nc1)C2 | 0.18 (≈ 0.0663 µg/mL) | 8.9 (≈ 3.28 µg/mL) | 11 (≈ 29.9 µM) | – | – | – |
| O=[N+]([O-])c1cn2c(n1)OC[C@@H](OCCCC#Cc1ccc(C(F)(F)F)cn1)C2 | 0.19 (≈ 0.0753 µg/mL) | 3.5 (≈ 1.39 µg/mL) | 28 (≈ 70.6 µM) | – | – | – |
| O=[N+]([O-])c1cn2c(n1)OC[C@@H](OCCCc1ccc(-c3ccc(C(F)(F)F)cc3)cc1)C2 | 0.043 (≈ 0.0192 µg/mL) | > 128 | – | 81 | 73 | 0.05 |
| O=[N+]([O-])c1cn2c(n1)OC[C@@H](OCCOc1ncc(-c3ccc(OC(F)(F)F)cc3)cn1)C2 | 0.13 (≈ 0.0608 µg/mL) | 2.1 (≈ 0.981 µg/mL) | 21 (≈ 44.9 µM) | – | – | – |
| O=[N+]([O-])c1cn2c(n1)OC[C@@H](OCCOc1ncc(-c3ccc(C(F)(F)F)nc3)cn1)C2 | 0.63 (≈ 0.285 µg/mL) | 56 (≈ 25.3 µg/mL) | – | – | – | – |
| O=[N+]([O-])c1cn2c(n1)OC[C@@H](OC/C=C/c1ccc(-c3ccc(OC(F)(F)F)cc3)cc1)C2 | – | > 128 | 0.5 (≈ 1.08 µM) | 95 | 100 | 2 |
| O=[N+]([O-])c1cn2c(n1)OC[C@@H](OCC#Cc1ccc(-c3ccc(C(F)(F)F)nc3)cc1)C2 | 0.15 (≈ 0.0667 µg/mL) | 1.2 (≈ 0.533 µg/mL) | – | 90 | 82 | 0.01 |
| O=[N+]([O-])c1cn2c(n1)OC[C@@H](OCC#Cc1cccc(-c3ccc(C(F)(F)F)cc3)c1)C2 | 0.27 (≈ 0.12 µg/mL) | 1.3 (≈ 0.576 µg/mL) | – | – | – | – |
| O=[N+]([O-])c1cn2c(n1)OC[C@@H](Oc1cc(-c3ccc(C(F)(F)F)nc3)ncn1)C2 | 3 (≈ 1.22 µg/mL) | 62 (≈ 25.3 µg/mL) | – | – | – | – |

| Compound | MIC [1] [µM] | MIC [2] [µM] | solubility [3] [µg/mL] | remaining at 1 h, 1 µM [4] [%] | remaining at 1 h, 1 µM [5] [%] | fold change (FC) [6] |
| --- | --- | --- | --- | --- | --- | --- |
| O=[N+]([O-])c1cn2c(n1)OC[C@@H](Oc1ccc(-c3ccc(C(F)(F)F)nc3)cn1)C2 | 0.42 (≈ 0.171 µg/mL) | 14 (≈ 5.7 µg/mL) | – | – | – | – |
| O=[N+]([O-])c1cn2c(n1)OC[C@@H](Oc1ccc(-c3ccc(OC(F)(F)F)cc3)nc1)C2 | 0.14 (≈ 0.0591 µg/mL) | 1.5 (≈ 0.633 µg/mL) | 0.27 (≈ 0.639 µM) | – | – | – |
| O=[N+]([O-])c1cn2c(n1)OC[C@@H](Oc1ccc(-c3ccc(F)cc3)nc1)C2 | 0.5 (≈ 0.178 µg/mL) | 5.6 (≈ 2 µg/mL) | – | – | – | – |
| O=[N+]([O-])c1cn2c(n1)OC[C@@H](Oc1ccc(-c3ccc(C(F)(F)F)cc3)nc1)C2 | 0.78 (≈ 0.317 µg/mL) | 1.2 (≈ 0.488 µg/mL) | – | – | – | – |
| O=[N+]([O-])c1cn2c(n1)OC[C@@H](Oc1ccc(-c3ccc(C(F)(F)F)nc3)nc1)C2 | 0.45 (≈ 0.183 µg/mL) | 17 (≈ 6.92 µg/mL) | – | – | – | – |
| O=[N+]([O-])c1cn2c(n1)OC[C@@H](Oc1ncc(-c3ccc(OC(F)(F)F)cc3)cn1)C2 | 0.22 (≈ 0.0931 µg/mL) | 5.2 (≈ 2.2 µg/mL) | 1.7 (≈ 4.02 µM) | 95 | 88 | – |
| O=[N+]([O-])c1cn2c(n1)OC[C@@H](Oc1ncc(-c3ccc(F)cc3)cn1)C2 | 1.6 (≈ 0.572 µg/mL) | 7.4 (≈ 2.64 µg/mL) | – | – | – | – |
| O=[N+]([O-])c1cn2c(n1)OC[C@@H](Oc1ncc(-c3ccc(C(F)(F)F)nc3)cn1)C2 | 1.3 (≈ 0.531 µg/mL) | 17 (≈ 6.94 µg/mL) | – | – | – | – |
| O=[N+]([O-])c1cn2c(n1)OC[C@@H](OCCCC#Cc1ccc(C(F)(F)F)nc1)C2 | 0.12 (≈ 0.0476 µg/mL) | 9.2 (≈ 3.65 µg/mL) | 16 (≈ 40.4 µM) | – | – | – |
| O=[N+]([O-])c1cn2c(n1)OC[C@@H](Oc1ccc(-c3ccc(F)cc3)cc1)C2 | 0.31 (≈ 0.11 µg/mL) | 1.2 (≈ 0.426 µg/mL) | – | – | – | – |
| O=[N+]([O-])c1cn2c(n1)OC[C@@H](Oc1ccc(-c3ccc(C(F)(F)F)nc3)cc1)C2 | 0.51 (≈ 0.207 µg/mL) | 4.1 (≈ 1.67 µg/mL) | – | – | – | – |
| O=[N+]([O-])c1cn2c(n1)OC[C@@H](Oc1cccc(-c3ccc(OC(F)(F)F)cc3)n1)C2 | 0.24 (≈ 0.101 µg/mL) | 3.3 (≈ 1.39 µg/mL) | 0.12 (≈ 0.284 µM) | – | – | – |
| O=[N+]([O-])c1cn2c(n1)OC[C@@H](Oc1cccc(-c3ccc(F)cc3)n1)C2 | 3.2 (≈ 1.14 µg/mL) | 27 (≈ 9.62 µg/mL) | – | – | – | – |
| O=[N+]([O-])c1cn2c(n1)OC[C@@H](Oc1cccc(-c3ccc(C(F)(F)F)cc3)n1)C2 | 0.55 (≈ 0.223 µg/mL) | 35 (≈ 14.2 µg/mL) | – | – | – | – |
| O=[N+]([O-])c1cn2c(n1)OC[C@@H](Oc1cccc(-c3ccc(C(F)(F)F)nc3)n1)C2 | 5.7 (≈ 2.32 µg/mL) | > 128 | – | – | – | – |
| O=[N+]([O-])c1cn2c(n1)OC[C@@H](Oc1ccnc(-c3ccc(OC(F)(F)F)cc3)c1)C2 | 0.3 (≈ 0.127 µg/mL) | 2.6 (≈ 1.1 µg/mL) | 0.53 (≈ 1.25 µM) | – | – | – |
| O=[N+]([O-])c1cn2c(n1)OC[C@@H](Oc1ccnc(-c3ccc(F)cc3)c1)C2 | 0.67 (≈ 0.239 µg/mL) | 8.5 (≈ 3.03 µg/mL) | – | – | – | – |
| O=[N+]([O-])c1cn2c(n1)OC[C@@H](Oc1ccnc(-c3ccc(C(F)(F)F)cc3)c1)C2 | 0.65 (≈ 0.264 µg/mL) | > 128 | – | – | – | – |
| O=[N+]([O-])c1cn2c(n1)OC[C@@H](Oc1ccnc(-c3ccc(C(F)(F)F)nc3)c1)C2 | 14 (≈ 5.7 µg/mL) | > 128 | – | – | – | – |
| O=[N+]([O-])c1cn2c(n1)OC[C@@H](Oc1cc(-c3ccc(F)cc3)ccn1)C2 | 5.2 (≈ 1.85 µg/mL) | 28 (≈ 9.98 µg/mL) | – | – | – | – |
| O=[N+]([O-])c1cn2c(n1)OC[C@@H](Oc1cc(-c3ccc(C(F)(F)F)cc3)ccn1)C2 | 0.88 (≈ 0.358 µg/mL) | 32 (≈ 13 µg/mL) | – | – | – | – |
| O=[N+]([O-])c1cn2c(n1)OC[C@@H](Oc1cc(-c3ccc(C(F)(F)F)nc3)ccn1)C2 | 3 (≈ 1.22 µg/mL) | 27 (≈ 11 µg/mL) | – | – | – | – |
| CC(O[C@@H]1COc2nc([N+](=O)[O-])cn2C1)c1ccc(OC(F)(F)F)cc1 (mixture of isomers) | 0.6 | 7.7 | – | 75 | 73 | – |
